Results from ChEMBL document CHEMBL1127469, “Decapeptide agonists of human C5a: the relationship between conformation and spasmogenic and platelet aggregatory activities” (J Med Chem, 1994).
Bridge positions count the residues as written; N and C are the ends. Peptide text beside a SMILES is read from it.

Experiments:
[1] = biological target: T1, C5a anaphylatoxin chemotactic receptor 1 (Cavia porcellus) (UniProt O70129); assay: Pharmacological activity against C5a receptor in guinea pig ileum; assay type: tissue-based
T1 sequence (whole entry): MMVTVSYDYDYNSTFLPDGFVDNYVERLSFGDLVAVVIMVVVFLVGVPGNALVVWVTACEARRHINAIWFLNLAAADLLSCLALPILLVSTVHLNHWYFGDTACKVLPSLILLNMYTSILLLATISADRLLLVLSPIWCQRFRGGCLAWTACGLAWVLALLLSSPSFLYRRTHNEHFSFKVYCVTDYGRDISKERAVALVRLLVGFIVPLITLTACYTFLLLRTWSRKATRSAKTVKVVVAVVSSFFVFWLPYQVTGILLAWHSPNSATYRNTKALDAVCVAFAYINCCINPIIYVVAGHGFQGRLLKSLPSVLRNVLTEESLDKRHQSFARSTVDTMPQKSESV
Outline: (§1)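 Isometric contraction of tissue strips in 2 mL organ baths of Krebs-Ringers solution, 37 °C, pH 7.4, gassed with 95% O2/5% CO2, equilibrated 1 h. Tachyphylaxis prevents cumulative curves, so each strip gets one peptide concentration, then histamine 10 μM. Response is taken as % of the histamine maximum. EC50 comes from probit analysis, reported as pD2 (-log EC50, M), mean ± SE.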

Homo sapiens = organism: Homo sapiens; assay: Effective dose required for smooth muscle contraction in human fetal artery; assay type: functional; conditions: Muscle tissue; outline: as §1
Cavia porcellus [2] = organism: Cavia porcellus; assay: Effective dose required for smooth muscle contraction in Guinea pig lung parenchyma; assay type: functional; outline: as §1
Cavia porcellus [3] = organism: Cavia porcellus; assay: Effective dose required for smooth muscle contraction in guinea pig ileum; assay type: functional; conditions: Muscle tissue; outline: as §1
[4] = test system: C5a anaphylatoxin chemotactic receptor 1 (Cavia porcellus); assay: Tested for pharmacological activity against C5a receptor in Guinea pig lung parenchyma
Cavia porcellus [5] = organism: Cavia porcellus; assay: Platelet aggregation in guinea pig; assay type: functional
Outline: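 Platelet-rich plasma from arterial blood of anesthetized male Hartley guinea pigs, diluted to 3 × 10^8 platelets/mL in 0.39% sodium citrate. Peptides are serially diluted 1.5-fold and shaken with plasma and a 3 mm glass bead at 100 rpm, 5 min, 37 °C. Aggregation is scored visually at 40×. The threshold is the greatest dilution giving visible aggregation. At least three independent duplicate runs; C5a and C3a serve as standards.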

[6] = biological target: T2, C5a anaphylatoxin chemotactic receptor 1 (Homo sapiens) (UniProt P21730); assay: Pharmacological activity against C5a receptor in human fetal artery; outline: as §1
T2 sequence (whole entry): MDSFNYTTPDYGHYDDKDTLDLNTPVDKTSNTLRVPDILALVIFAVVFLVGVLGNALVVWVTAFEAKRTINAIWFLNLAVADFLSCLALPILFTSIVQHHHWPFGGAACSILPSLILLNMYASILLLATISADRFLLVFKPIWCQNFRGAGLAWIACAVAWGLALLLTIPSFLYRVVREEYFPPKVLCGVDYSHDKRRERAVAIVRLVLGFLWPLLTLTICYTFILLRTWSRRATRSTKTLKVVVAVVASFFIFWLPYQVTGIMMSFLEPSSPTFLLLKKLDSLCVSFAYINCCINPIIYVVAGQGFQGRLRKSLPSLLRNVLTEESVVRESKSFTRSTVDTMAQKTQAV

## CSCC[C@H](NC(=O)CNC(=O)[C@H](CCCCN)NC(=O)[C@H](Cc1ccccc1)NC(=O)[C@H](CO)NC(=O)[C@@H](N)Cc1ccc(O)cc1)C(=O)N[C@@H](CC(C)C)C(=O)N[C@@H](CC(C)C)C(=O)NCC(=O)N[C@@H](CCCN=C(N)N)C(=O)O
[1]
  pD2: 4.61
Homo sapiens
  EC50: 4.9 µM
Cavia porcellus [2]
  EC50: 15.1 µM
Cavia porcellus [3]
  EC50: 26.8 µM
[4]
  pD2: 5
Cavia porcellus [5]
  Platelet aggregation: 10.5 µM
[6]
  pD2: 5.34

## H-YSFKGLLLGR-OH
[1]
  pD2: 4.74
Homo sapiens
  EC50: 6.6 µM
Cavia porcellus [2]
  EC50: 22.1 µM
Cavia porcellus [3]
  EC50: 18.1 µM
Cavia porcellus [5]
  Platelet aggregation: 21 µM
[6]
  pD2: 5.21

## H-ISFKDMQLGR-OH
Cavia porcellus [5]
  Platelet aggregation: 86.3 µM

## CSCC[C@H](NC(=O)[C@H](CC(=O)O)NC(=O)[C@H](CCCCN)NC(=O)[C@H](Cc1ccccc1)NC(=O)[C@H](CO)NC(=O)[C@@H](N)Cc1ccc(O)cc1)C(=O)N1CCC[C@H]1C(=O)N[C@@H](C)C(=O)NCC(=O)N[C@@H](CCCN=C(N)N)C(=O)O
Homo sapiens
  EC50: > 1000 µM
Cavia porcellus [5]
  Platelet aggregation: 101 µM
[6]
  pD2: < 3

## CSCC[C@H](NC(=O)[C@H](CC(=O)O)NC(=O)[C@H](CCCCN)NC(=O)[C@H](Cc1ccccc1)NC(=O)[C@H](CO)NC(=O)[C@@H](N)Cc1ccc(O)cc1)C(=O)N[C@@H](CCC(N)=O)C(=O)N[C@@H](CC(C)C)C(=O)N[C@H](C)C(=O)N[C@@H](CCCN=C(N)N)C(=O)O
Homo sapiens
  EC50: 12.2 µM
Cavia porcellus [5]
  Platelet aggregation: 20 µM
[6]
  pD2: 5.42

## CC(C)C[C@H](NC(=O)[C@@H]1CCCN1C(=O)[C@H](C)NC(=O)[C@H](CC(=O)O)NC(=O)[C@H](CCCCN)NC(=O)[C@H](Cc1ccccc1)NC(=O)[C@H](CO)NC(=O)[C@@H](N)Cc1ccc(O)cc1)C(=O)NCC(=O)N[C@@H](CCCN=C(N)N)C(=O)O
[1]
  pD2: 4.79
Homo sapiens
  EC50: 1.74 µM
Cavia porcellus [3]
  EC50: 26.6 µM
Cavia porcellus [5]
  Platelet aggregation: 7.4 µM
[6]
  pD2: 6.11

## CSCC[C@H](NC(=O)[C@H](CC(=O)O)NC(=O)[C@H](CCCCN)NC(=O)[C@H](Cc1ccccc1)NC(=O)[C@H](CO)NC(=O)[C@@H](N)Cc1ccc(O)cc1)C(=O)N[C@@H](CCC(N)=O)C(=O)N[C@@H](CC(C)C)C(=O)N[C@@H](C)C(=O)N[C@@H](CCCN=C(N)N)C(=O)O
Homo sapiens
  EC50: 122 µM
Cavia porcellus [5]
  Platelet aggregation: 34 µM
[6]
  pD2: 4.04

## CSCC[C@H](NC(=O)CNC(=O)[C@H](CCCCN)NC(=O)[C@H](Cc1ccccc1)NC(=O)[C@H](CO)NC(=O)[C@@H](N)Cc1ccc(O)cc1)C(=O)N[C@@H](CC(C)C)C(=O)N[C@@H](CC(C)C)C(=O)NCC(=O)N[C@H](CCCN=C(N)N)C(=O)O
Homo sapiens
  EC50: 40 µM
[6]
  pD2: 4.43

## H-YSFKDMQLGR-OH
[1]
  pD2: 4.51
Homo sapiens
  EC50: 11.2 µM
Cavia porcellus [2]
  EC50: 28.4 µM
Cavia porcellus [3]
  EC50: 37.5 µM
Cavia porcellus [5]
  Platelet aggregation: 22.9 µM
[6]
  pD2: 5.05

## H-YSFKDMPPGR-OH
Homo sapiens
  EC50: 25.1 µM
Cavia porcellus [5]
  Platelet aggregation: 80 µM
[6]
  pD2: 4.68

## H-YSFKDCPLGR-OH
Homo sapiens
  EC50: 2.04 µM
Cavia porcellus [5]
  Platelet aggregation: 2.3 µM
[6]
  pD2: 5.79

## H-YSFKGMPLGR-OH
Homo sapiens
  EC50: 0.59 µM
Cavia porcellus [5]
  Platelet aggregation: 6.3 µM
[6]
  pD2: 6.23

## CSCC[C@H](NC(=O)[C@H](CC(=O)O)NC(=O)[C@H](CCCCN)NC(=O)[C@H](Cc1ccccc1)NC(=O)[C@H](CO)NC(=O)[C@@H](N)Cc1ccc(O)cc1)C(=O)N[C@@H](CCC(N)=O)C(=O)N[C@@H](CC(C)C)C(=O)N1CCC[C@H]1C(=O)N[C@@H](CCCN=C(N)N)C(=O)O
Homo sapiens
  EC50: > 1000 µM
Cavia porcellus [5]
  Platelet aggregation: 225 µM
[6]
  pD2: < 3

## CSCC[C@H](NC(=O)[C@H](CC(=O)O)NC(=O)[C@H](CCCCN)NC(=O)[C@H](Cc1ccccc1)NC(=O)[C@H](CO)NC(=O)[C@@H](N)Cc1ccc(O)cc1)C(=O)N1CCC[C@H]1C(=O)N[C@@H](CC(C)C)C(=O)NCC(=O)N[C@@H](CCCN=C(N)N)C(=O)O
[1]
  pD2: 5.14
Homo sapiens
  EC50: 1.13 µM
Cavia porcellus [2]
  EC50: 8.1 µM
Cavia porcellus [3]
  EC50: 11.5 µM
Cavia porcellus [5]
  Platelet aggregation: 6.3 µM
[6]
  pD2: 6.18

## CC(C)C[C@H](NC(=O)[C@@H]1CCCN1C(=O)[C@H](CS)NC(=O)[C@H](CC(=O)O)NC(=O)[C@H](CCCCN)NC(=O)[C@H](Cc1ccccc1)NC(=O)[C@H](CO)NC(=O)[C@@H](N)Cc1ccc(O)cc1)C(=O)N[C@@H](CS)C(=O)N[C@@H](CCCN=C(N)N)C(=O)O (H-YSFKDCPLCR-OH)
Homo sapiens
  EC50: 26.6 µM
Cavia porcellus [5]
  Platelet aggregation: 4.1 µM
[6]
  pD2: 4.67

## C[C@H](NC(=O)[C@@H]1CCCN1C(=O)[C@H](CCS)NC(=O)[C@H](CC(=O)O)NC(=O)[C@H](CCCCN)NC(=O)[C@H](Cc1ccccc1)NC(=O)[C@H](CO)NC(=O)[C@@H](N)Cc1ccc(O)cc1)C(=O)N[C@H](C)C(=O)N[C@@H](CCCN=C(N)N)C(=O)O
[6]
  pD2: 4.86

## H-YSFKDMQPGR-OH
[1]
  pD2: 3.64
Homo sapiens
  EC50: 48 µM
Cavia porcellus [3]
  EC50: 344 µM
Cavia porcellus [5]
  Platelet aggregation: 500 µM
[6]
  pD2: 4.4

## CC(C)C[C@@H]1NC(=O)[C@@H]2CCCN2C(=O)[C@@H](NC(=O)[C@H](CC(=O)O)NC(=O)[C@H](CCCCN)NC(=O)[C@H](Cc2ccccc2)NC(=O)[C@H](CO)NC(=O)[C@@H](N)Cc2ccc(O)cc2)CSSC[C@@H](C(=O)N[C@@H](CCCN=C(N)N)C(=O)O)NC1=O (H-YSFKDCPLCR-OH; disulfide 6-9)
Homo sapiens
  EC50: 162 µM
Cavia porcellus [5]
  Platelet aggregation: >410 µM
[6]
  pD2: < 4
